Measured values as given in ChEMBL document CHEMBL3124917, “Design, synthesis, and biological evaluation of deuterated C-aryl glycoside as a potent and long-acting renal sodium-dependent glucose cotransporter 2 inhibitor for the treatment of type 2 diabetes” (J Med Chem, 2014).

System: Canis familiaris
Experiment: Antidiabetic activity in Beagle dog assessed as urinary glucose excretion at 0.03 mg/kg, po administered 1 hr prior to glucose challenge measured after 1 to 8 hrs relative to dapagliflozin
Type: functional, Canis lupus familiaris, Urine
Conditions: not given
Method in brief: (§1)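 Overnight-fasted beagle dogs, n = 3 per group, given 0.03 mg/kg orally by gavage in 10% PEG400; vehicle controls received 10% PEG400. Oral glucose (2 g/kg, 5 mL/kg) given 1 h post-dose. Urine collected in metabolic cages at 0–8 and 8–24 h, glucose read on a biochemistry analyzer. Expressed as % of reference positive control; mean ± SD.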

SMILES	Activity [mg]
[2H]C([2H])([2H])C([2H])([2H])Oc1ccc(Cc2cc([C@@H]3O[C@H](CO)[C@@H](O)[C@H](O)[C@H]3O)ccc2Cl)cc1	3470

System: Rattus norvegicus
Experiment: Antidiabetic activity in Sprague-Dawley rat assessed as urinary glucose excretion at 1 mg/kg, po administered 1 hr prior to glucose challenge measured after 1 to 4 hrs relative to dapagliflozin
Type: functional, Urine
Conditions: not given
Method in brief: (§2)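 Overnight-fasted Sprague-Dawley rats, n = 3 per group, dosed 1 mg/kg by oral gavage in 30% PEG400; controls received vehicle. Oral glucose (2 g/kg, 10 mL/kg) given 1 h post-dose. Urine collected in metabolic cages at 0–4 and 4–24 h, glucose measured on a biochemistry analyzer. Expressed as % of reference positive control; mean ± SD.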

SMILES	Activity [mg]
[2H]C([2H])([2H])Oc1ccc(C([2H])([2H])c2cc([C@@H]3O[C@H](CO)[C@@H](O)[C@H](O)[C@H]3O)ccc2Cl)cc1	101
[2H]C([2H])([2H])Oc1ccc(C([2H])([2H])c2cc([C@]3([2H])O[C@H](CO)[C@@H](O)[C@H](O)[C@H]3O)ccc2Cl)cc1	166
[2H]C([2H])([2H])C([2H])([2H])Oc1ccc(Cc2cc([C@@H]3O[C@H](CO)[C@@H](O)[C@H](O)[C@H]3O)ccc2Cl)cc1	145
[2H]C([2H])(C)Oc1ccc(Cc2cc([C@@H]3O[C@H](CO)[C@@H](O)[C@H](O)[C@H]3O)ccc2Cl)cc1	119

System: Rattus norvegicus
Experiment: Antidiabetic activity in Sprague-Dawley rat assessed as urinary glucose excretion at 1 mg/kg, po administered 1 hr prior to glucose challenge measured after 4 to 24 hrs relative to dapagliflozin
Type: functional, Urine
Conditions: not given
Method in brief: as §2

SMILES	Activity [mg]
[2H]C([2H])([2H])Oc1ccc(C([2H])([2H])c2cc([C@@H]3O[C@H](CO)[C@@H](O)[C@H](O)[C@H]3O)ccc2Cl)cc1	1990
[2H]C([2H])([2H])Oc1ccc(C([2H])([2H])c2cc([C@]3([2H])O[C@H](CO)[C@@H](O)[C@H](O)[C@H]3O)ccc2Cl)cc1	1480
[2H]C([2H])([2H])C([2H])([2H])Oc1ccc(Cc2cc([C@@H]3O[C@H](CO)[C@@H](O)[C@H](O)[C@H]3O)ccc2Cl)cc1	2150
[2H]C([2H])(C)Oc1ccc(Cc2cc([C@@H]3O[C@H](CO)[C@@H](O)[C@H](O)[C@H]3O)ccc2Cl)cc1	2310

Target: T1, Sodium/glucose cotransporter 1 (Homo sapiens, UniProt P13866)
T1 sequence (P13866 whole entry): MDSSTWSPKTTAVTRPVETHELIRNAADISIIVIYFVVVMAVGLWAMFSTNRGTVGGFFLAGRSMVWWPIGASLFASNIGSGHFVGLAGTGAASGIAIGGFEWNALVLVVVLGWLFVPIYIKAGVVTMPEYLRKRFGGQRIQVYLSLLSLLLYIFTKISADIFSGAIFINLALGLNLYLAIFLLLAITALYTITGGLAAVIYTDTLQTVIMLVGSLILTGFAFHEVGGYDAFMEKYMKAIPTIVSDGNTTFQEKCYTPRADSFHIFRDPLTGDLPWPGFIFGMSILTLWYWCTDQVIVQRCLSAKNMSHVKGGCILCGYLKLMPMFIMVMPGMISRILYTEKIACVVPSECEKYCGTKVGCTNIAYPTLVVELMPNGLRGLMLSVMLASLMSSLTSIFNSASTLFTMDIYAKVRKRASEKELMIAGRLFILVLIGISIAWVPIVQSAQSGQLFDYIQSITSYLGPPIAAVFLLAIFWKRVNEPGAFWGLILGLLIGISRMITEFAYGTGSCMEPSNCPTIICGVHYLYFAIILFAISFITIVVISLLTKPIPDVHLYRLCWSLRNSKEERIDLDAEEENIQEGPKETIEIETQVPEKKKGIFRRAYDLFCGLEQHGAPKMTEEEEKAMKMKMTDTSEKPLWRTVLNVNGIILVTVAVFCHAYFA
Experiment: Inhibition of full length human SGLT1 assessed as methyl-alpha-D-[U-14C]glucopyranoside uptake after 2 hrs by cell-based topcount scintillation counting analysis
Conditions: not given

SMILES	IC50 [µM]
[2H]C([2H])([2H])Oc1ccc(C([2H])([2H])c2cc([C@]3([2H])O[C@H](CO)[C@@H](O)[C@H](O)[C@H]3O)ccc2Cl)cc1	7

System: not listed separately
Experiment: Half life in Sprague-Dawley rat at 3 mg/kg, po by LC-MS/MS analysis
Type: ADME, organism-based
Set-up: dose 3 mg/kg, route oral
Conditions: in vivo
Method in brief: (§3)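 Male Sprague-Dawley rats, n = 4 per group, overnight-fasted. Oral gavage of 3 or 1 mg/kg in 30% PEG400; i.v. arm at 1 mg/kg. Orbital plexus blood taken under ether at 0.083–24 h; plasma deproteinized and assayed by LC-MS/MS. Noncompartmental parameters derived; mean ± SD reported.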

SMILES	half-life [h]
[2H]C([2H])([2H])Oc1ccc(C([2H])([2H])c2cc([C@@H]3O[C@H](CO)[C@@H](O)[C@H](O)[C@H]3O)ccc2Cl)cc1	5.66

System: Rattus norvegicus
Experiment: Antidiabetic activity in Sprague-Dawley rat assessed as urinary glucose excretion at 1 mg/kg, po administered 1 hr prior to glucose challenge measured after 1 to 24 hrs relative to dapagliflozin
Type: functional, Urine
Conditions: not given
Method in brief: as §2

SMILES	Activity [mg]
[2H]C([2H])([2H])Oc1ccc(C([2H])([2H])c2cc([C@@H]3O[C@H](CO)[C@@H](O)[C@H](O)[C@H]3O)ccc2Cl)cc1	2100
[2H]C([2H])([2H])Oc1ccc(C([2H])([2H])c2cc([C@]3([2H])O[C@H](CO)[C@@H](O)[C@H](O)[C@H]3O)ccc2Cl)cc1	1650
[2H]C([2H])([2H])C([2H])([2H])Oc1ccc(Cc2cc([C@@H]3O[C@H](CO)[C@@H](O)[C@H](O)[C@H]3O)ccc2Cl)cc1	2300
[2H]C([2H])(C)Oc1ccc(Cc2cc([C@@H]3O[C@H](CO)[C@@H](O)[C@H](O)[C@H]3O)ccc2Cl)cc1	2430

System: not listed separately
Experiment: AUC (0 to infinity) in Sprague-Dawley rat at 3 mg/kg, po by LC-MS/MS analysis
Type: ADME, organism-based
Set-up: time infinity, dose 3 mg/kg, route oral
Conditions: plasma
Method in brief: as §3

SMILES	AUC(0-inf) [ng·h/mL]
[2H]C([2H])([2H])Oc1ccc(C([2H])([2H])c2cc([C@@H]3O[C@H](CO)[C@@H](O)[C@H](O)[C@H]3O)ccc2Cl)cc1	5350
[2H]C([2H])([2H])C([2H])([2H])Oc1ccc(Cc2cc([C@@H]3O[C@H](CO)[C@@H](O)[C@H](O)[C@H]3O)ccc2Cl)cc1	22600
[2H]C([2H])(C)Oc1ccc(Cc2cc([C@@H]3O[C@H](CO)[C@@H](O)[C@H](O)[C@H]3O)ccc2Cl)cc1	20900
CCOc1ccc(Cc2cc([C@@H]3O[C@H](CO)[C@@H](O)[C@H](O)[C@H]3O)ccc2Cl)cc1 [DAPAGLIFLOZIN]	11700

System: not listed separately
Experiment: Drug metabolism in Sprague-Dawley rat assessed as compound remaining at 50 mg/kg, po after 5 days by HPLC analysis
Type: ADME, organism-based
Set-up: dose 50 mg/kg, route oral
Conditions: in vivo, read-out: Drug metabolism

SMILES	remaining at 120 h [%]
CCOc1ccc(Cc2cc([C@@H]3O[C@H](CO)[C@@H](O)[C@H](O)[C@H]3O)ccc2Cl)cc1 [DAPAGLIFLOZIN]	43

System: not listed separately
Experiment: Cmax in Sprague-Dawley rat at 3 mg/kg, po by LC-MS/MS analysis
Type: ADME, organism-based
Set-up: dose 3 mg/kg, route oral
Conditions: in vivo
Method in brief: as §3

SMILES	Cmax [ng/mL]
[2H]C([2H])([2H])Oc1ccc(C([2H])([2H])c2cc([C@@H]3O[C@H](CO)[C@@H](O)[C@H](O)[C@H]3O)ccc2Cl)cc1	1400

Target: T2, Sodium/glucose cotransporter 2 (Homo sapiens, UniProt P31639)
T2 sequence (P31639 whole entry): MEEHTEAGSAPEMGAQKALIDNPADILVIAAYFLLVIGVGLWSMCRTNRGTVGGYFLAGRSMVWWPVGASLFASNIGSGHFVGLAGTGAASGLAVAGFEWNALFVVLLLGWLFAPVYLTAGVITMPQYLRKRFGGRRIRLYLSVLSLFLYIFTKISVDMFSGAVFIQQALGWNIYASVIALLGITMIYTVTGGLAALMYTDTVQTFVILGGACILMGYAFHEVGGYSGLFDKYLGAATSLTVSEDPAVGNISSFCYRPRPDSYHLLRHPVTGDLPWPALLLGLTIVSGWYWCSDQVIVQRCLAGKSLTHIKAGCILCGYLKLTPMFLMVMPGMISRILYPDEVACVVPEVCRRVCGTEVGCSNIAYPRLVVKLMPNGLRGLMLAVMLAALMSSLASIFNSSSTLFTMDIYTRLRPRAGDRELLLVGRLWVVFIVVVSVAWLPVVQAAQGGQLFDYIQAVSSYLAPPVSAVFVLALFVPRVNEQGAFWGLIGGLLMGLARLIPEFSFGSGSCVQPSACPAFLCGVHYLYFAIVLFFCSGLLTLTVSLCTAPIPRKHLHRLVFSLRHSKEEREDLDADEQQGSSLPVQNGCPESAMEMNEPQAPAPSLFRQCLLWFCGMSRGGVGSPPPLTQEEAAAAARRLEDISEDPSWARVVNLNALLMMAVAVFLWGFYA
Experiment: Inhibition of full length human SGLT2 assessed as methyl-alpha-D-[U-14C]glucopyranoside uptake after 1.5 hrs by cell-based topcount scintillation counting analysis
Conditions: not given

SMILES	IC50 [µM]
[2H]C([2H])([2H])Oc1ccc(C([2H])([2H])c2cc([C@]3([2H])O[C@H](CO)[C@@H](O)[C@H](O)[C@H]3O)ccc2Cl)cc1	0.0068

System: not listed separately
Experiment: Tmax in Sprague-Dawley rat at 3 mg/kg, po by LC-MS/MS analysis
Type: ADME, organism-based
Set-up: dose 3 mg/kg, route oral
Conditions: in vivo
Method in brief: as §3

SMILES	Tmax [h]
[2H]C([2H])([2H])Oc1ccc(C([2H])([2H])c2cc([C@@H]3O[C@H](CO)[C@@H](O)[C@H](O)[C@H]3O)ccc2Cl)cc1	0.75

System: Canis familiaris
Experiment: Antidiabetic activity in Beagle dog assessed as urinary glucose excretion at 0.03 mg/kg, po administered 1 hr prior to glucose challenge measured after 1 to 24 hrs relative to dapagliflozin
Type: functional, Canis lupus familiaris, Urine
Conditions: not given
Method in brief: as §1

SMILES	Activity [mg]
[2H]C([2H])([2H])C([2H])([2H])Oc1ccc(Cc2cc([C@@H]3O[C@H](CO)[C@@H](O)[C@H](O)[C@H]3O)ccc2Cl)cc1	12000
